# A selection: hits, their analogues and other compounds. The true share with any hit is near 2.9%.
# CHO parental Ca: counter-screen for OX1R antagonists: effect in parental CHO cells | inhibition, % at 5.6 µM | parental CHO-K1, ATP-induced calcium, Fluo-8 fluorescence | 0.63% of 330,000 active;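 active = inhibition above that plate's mean sample inhibition plus 3 SD, cut at about 26% in these data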;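 note: 0% = ATP-challenged DMSO wells and 100% = DMSO wells without ATP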
#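 Measured by: calcium-sensitive Fluo-8 fluorescence / Test system: CHO parental line / Controls: ATP-challenged DMSO wells low, unchallenged DMSO wells high / Measure: % inhibition / Compound: single nominal dose of 5.6 µM per compound / Replicates: single well per compound, no replicates / Reagent: ATP as calcium-mobilizing challenge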
# M1 PAM parental: nonselective activator or artifact in parental CHO-K1 calcium assay | ATP EC20, Fluo-8 calcium fluorescence; 0% at ATP EC20, 100% at ATP max | activation, % at 3 µM | 0.02% of 360,000 active | AID 602247;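 active = activation above the run cutoff, the mean activation of all test compounds plus 3 SD, cut at about 40% in these data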;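 note: peak over basal fluorescence ratio in a 140 s read after ATP addition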
# OX1R antag-1: OX1R (human) antagonism; O43613; OX1R-expressing cells, FRET antagonist read-out; inhibition, % at 6.6 µM; 1.8% of 330,000 active; in the data active = inhibition mostly above about 38%, no sharp cut-off; inactive = mostly below about 40%;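 note: 0% = agonist challenge alone and 100% = reference antagonist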
# Target sequence (O43613 whole entry, looked up): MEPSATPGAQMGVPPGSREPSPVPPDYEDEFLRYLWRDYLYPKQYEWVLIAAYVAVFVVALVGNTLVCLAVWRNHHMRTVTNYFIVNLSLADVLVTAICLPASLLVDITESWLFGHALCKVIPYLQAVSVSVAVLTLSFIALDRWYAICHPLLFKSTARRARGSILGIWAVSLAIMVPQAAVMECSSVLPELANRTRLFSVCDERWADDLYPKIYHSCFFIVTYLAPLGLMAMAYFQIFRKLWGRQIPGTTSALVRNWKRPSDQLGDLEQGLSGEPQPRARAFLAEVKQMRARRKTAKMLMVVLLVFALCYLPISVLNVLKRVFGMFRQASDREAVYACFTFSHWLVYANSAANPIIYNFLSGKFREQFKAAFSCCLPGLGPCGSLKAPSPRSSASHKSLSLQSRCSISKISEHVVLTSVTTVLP
# CHO-K1 Ca antag: nonselective inhibitor or artifact in parental CHO-K1 cells; ATP-induced calcium, Fluo-8 fluorescence; inhibition, % at 3 µM; 0.6% of 360,000 active;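 active = inhibition above a per-plate cutoff, the plate's mean sample inhibition plus 3 SD, cut at about 24% in these data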;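 note: 0% = DMSO plus EC80 ATP and 100% = DMSO alone without ATP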
# OX1R antag-2: blocks the human orexin 1 receptor; inhibition, % at 5 µM; CHO/OX1R cells, Fluo-8 calcium fluorescence, orexin A; AID 434989; O43613; 0.43% of 330,000 active;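 active = inhibition above its plate's threshold, mean inhibition of all tested compounds on the plate plus 3 SD, cut at about 37% in these data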;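 note: 0% = orexin A challenge wells and 100% = SB-334867-A antagonist wells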
# M1 ag parental: nonselective activator or artifact in parental CHO-K1 cells; Fluo-8 calcium fluorescence; scaled to maximal ATP response, vehicle zero; activation, % at 3 µM; 0.48% of 360,000 active; in the data active = activation above about 15%;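 note: untransfected CHO-K1 host cells lacking M1 receptor as counterscreen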
# OX1R Ca confirm: OX1R (human) antagonism, confirmed | shares compounds with OX1R antag-2 | 38% of 1,100 active | AID 492963 | inhibition, % at 5 µM | CHO/OX1R cells, orexin A calcium Fluo-8 fluorescence; in the data active = inhibition above about 29%;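 note: 0% = agonist challenge alone and 100% = reference antagonist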
# CHO Ca counter: counter-screen: parental CHO calcium response change, triplicate. parental CHO-K1, ATP-induced calcium, Fluo-8 fluorescence. shares compounds with OX1R antag-2. inhibition, % at 5.6 µM. 9.3% of 1,100 active;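 active = inhibition above a per-plate limit, the mean inhibition of that plate's test compounds plus 3 SD, cut at about 25% in these data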;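 note: 0% = ATP challenge with DMSO and 100% = DMSO without ATP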
# * marks the source's active call; other numbers are inactive results; . = no result shown.
SMILES,CHO parental Ca,M1 PAM parental,OX1R antag-1,CHO-K1 Ca antag,OX1R antag-2,M1 ag parental,others
CCC1CN1P(=O)(Oc1ccc(Cl)cc1)N1CC1CC (centres undefined),.,6.1,.,-14.6,.,1.1,
Cc1[nH]c2ccc(OC(F)(F)F)cc2c1CCNCc1cccc([N+](=O)[O-])c1,29.0*,-24.2,10.9,20.9,13.8,35.2*,
CCC(c1nnnn1Cc1ccccc1)N1CCC2(CC1)C(=O)NCN2c1ccccc1 (centres undefined),.,1.4,.,-14.4,.,5.1,
COC(=O)C1=C(c2ccc(OC(F)(F)F)cc2)C[C@@H]2CC[C@H]1N2C(=O)NCCOc1ccc(OC)cc1,-20.8,6.2,8.3,-21.0,-9.4,0.8,
CCOC(=O)C(O)(c1ccc(NC(=S)NC(=O)c2ccc(Cl)cc2Cl)cc1)C(F)(F)F (centres undefined),57.1*,8.4,18.8,15.7,71.0*,7.8,
COC(=O)C1=C(c2ccc(C(C)=O)cc2)C[C@@H]2CC[C@H]1N2C(=O)NCc1ccc(C(F)(F)F)cc1,10.7,9.1,-0.2,-5.5,32.3,23.7*,
C/C(=N\NC(=S)Nc1ccccc1)c1c(O)n(C)c(=O)n(C)c1=O,-8.4,24.6,5.0,-4.5,-13.4,22.5*,
CC(=O)N1N=C(c2cccnc2)OC1c1ccccc1Cl (centres undefined),-7.8,11.6,4.2,-0.9,8.7,16.1*,
Cc1[nH]c2ccc(OC(F)(F)F)cc2c1CCNCc1ccc(Cl)cc1,.,17.7,.,13.0,.,2.5,
CCOC(=O)[C@]12Cc3cc(C)ccc3[C@H]1N(C1CCCCC1)C(=O)c1cc(OC)ccc12,.,7.9,.,24.5*,.,3.4,
CN(C)CC#CCC(O)(c1ccccc1)C1CCCC1 (centres undefined),1.0,-9.5,3.3,24.8*,7.7,-0.1,
COc1cccc(C2(O)CCN(Cc3ccncc3)CC2)c1,0.4,-8.2,10.1,24.2*,-6.7,-0.4,
COC(=O)C1=C(c2ccccc2OCc2ccccc2)C[C@@H]2CC[C@H]1N2C(=O)NCc1cccc(F)c1,-28.2,11.8,40.8*,-15.1,35.1,0.7,
CC(=O)OC1C(O)C(C)OC(OC2C(OC(=O)C3CCC4C(C3)OC3(CC(OC(=O)/C=C/c5ccccc5)C(C)CO3)C43CO3)OC(C)C(O)C2OC(C)=O)C1O (centres undefined),.,-0.2,.,-2.6,.,0.6,
O=c1cccc2n1CC1CC2CN(S(=O)(=O)c2ccc(F)cc2)C1 (centres undefined),-6.5,8.1,12.5,-4.0,-10.2,-0.4,
COC(=O)C1=C(c2ccc(-c3ccccc3)c(F)c2)C[C@@H]2CC[C@H]1N2C(=O)NCCCOC(C)C,-20.8,-1.9,-3.0,-1.3,-14.0,1.5,
O=C(c1c[nH]cc1-c1ccccc1)c1cccc2ccccc12,39.8*,-0.3,24.8,12.5,41.2,0.5,
OC(CC#CCN1CCCCCC1)(c1ccccc1)C1CCCC1 (centres undefined),-9.8,-14.9,22.4,16.6,13.9,16.5*,
C[C@]12CCC3C(CC[C@H]4C[C@@H](O)[C@H](O)C[C@]34C)C1CC[C@@H]2O (some centres undefined),-6.7,0.5,7.9,-15.9,-9.3,2.4,
O=C1CC(c2cccnc2)=NN1c1ccc(Cl)cc1Cl,-11.1,2.8,11.2,-0.3,-15.9,0.5,
CN(C)P1(N(C)C)=Nc2c(c(N)nn2C)C(c2ccccc2)=N1,-9.6,20.3,17.6,-6.9,89.1*,0.6,OX1R Ca confirm=2.8;CHO Ca counter=1.9
COc1ccc(-n2c(O)c(/C=C/C=Nc3ccccc3)c(=O)[nH]c2=O)cc1,19.3,-17.5,33.9,17.3,45.0*,23.4*,OX1R Ca confirm=24.5;CHO Ca counter=31.8*
Cc1ccc(OCC(=O)N2CCN(Cc3ccc4c(c3)OCO4)CC2)cc1,-8.4,-18.0,2.4,29.6*,10.4,0.0,
CCOC(=O)C1C(OC(=O)c2ccccc2)CC2CCC1N2C (centres undefined),.,-11.8,.,7.6,.,-0.8,
COc1ccc(OCC(=O)N2CCN(Cc3ccc4c(c3)OCO4)CC2)cc1,2.9,2.8,8.9,-12.3,-21.4,2.1,
SMILES,CHO parental Ca,M1 PAM parental,OX1R antag-1,CHO-K1 Ca antag,OX1R antag-2,M1 ag parental,others
O=C1NC(=O)N(c2cccc(Cl)c2)C(=O)/C1=C\c1ccc(Sc2nc3ccccc3[nH]2)o1,38.8*,-1.5,9.4,12.2,61.9*,26.5*,
CCCn1c(C)c(C(=O)c2cccc3ccccc23)c2ccccc21,16.4,-13.1,21.7,13.5,-28.9,-0.1,
O=c1[nH]c(=O)n(-c2ccccc2)c(O)c1/C=C/C=Nc1ccccc1,0.2,7.3,16.1,-0.9,5.6,5.4,
CCOC(=O)C(O)(c1ccc(NC(=S)NC(=O)c2ccc(Cl)cc2Cl)c(C)c1)C(F)(F)F (centres undefined),49.8*,-2.4,11.5,19.9,47.3*,14.3,
CCOC(=O)c1[nH]ncc1CN1CCCC(C(=O)c2cccc(Cl)c2)C1 (centres undefined),-21.6,11.0,13.0,-15.8,-32.2,1.0,
COC(=O)C1=C(c2ccc(F)cc2OCc2ccccc2)C[C@@H]2CC[C@H]1N2C(=O)NCCOc1ccccc1Cl,-22.8,17.2,31.2,-12.3,56.3*,0.7,OX1R Ca confirm=18.6;CHO Ca counter=-18.4
CNC(=O)Oc1ccccc1OC(C)C,.,11.6,.,-3.9,.,0.6,
COc1cccc(N2CCN(Cc3ccc(Cl)cc3)CC2)c1,-10.1,13.3,-4.2,-7.8,-10.4,0.0,
O=C1NC(=O)N(c2ccccc2F)C(=O)/C1=C/c1ccc(Sc2nc3ccccc3[nH]2)o1,38.4,-13.1,17.2,15.3,41.2,15.6*,
O=C1C2CCCN2C(c2ccncc2)N1c1ccc(Cl)c(Cl)c1 (centres undefined),-22.1,-4.2,20.8,9.3,-29.0,0.3,
COc1ccccc1N(CC(=O)NC1CCCCC1)C(=O)c1cnn(C(C)C)c1,-2.9,-0.5,8.5,9.3,-8.0,-0.1,
CCOc1cccc(CNCCc2c(C)[nH]c3ccc(OC(F)(F)F)cc23)c1O,85.0*,-24.7,15.0,53.0*,55.3*,37.2*,
CC1(C(O)(C#CCN2CCCCC2)c2ccccc2)CCCC1 (centres undefined),-14.5,9.9,20.2,-8.2,-17.4,1.1,
COC(=O)C(O)(c1ccc(NC(=S)NC(=O)c2ccc(Cl)cc2Cl)cc1)C(F)(F)F (centres undefined),20.2,-7.2,25.6,7.2,21.0,5.0,
